# Activity calls are given as the source filed them. The calls are words filed in the database; no cut-off is given here.
# Legend:
# [1] = biological target: 72 kDa type IV collagenase (Homo sapiens) (UniProt P08253); test: Inhibition of human recombinant full length active MMP-2 expressed in mouse cells using fluorogenic MOCAc-Pro-Leu-Gly-Leu-A2pr(Dnp)-Ala-Arg-NH2 as substrate at 10 uM by fluorescence spectrophotometric analysis; format: biochemical
# How it was run: (§1)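 Single-concentration screen: compounds were incubated at 10 μM with each MMP and its substrate, and percent inhibition was measured.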
# Neutrophil collagenase [2] = biological target: T1, Neutrophil collagenase (Homo sapiens, UniProt P22894); test: Inhibition of human recombinant MMP-8 catalytic domain (99 to 269 residues) expressed in Escherichia coli using fluorogenic Mca-KPLGL-Dpa-AR-NH2 as substrate by fluorescence spectrophotometric analysis
# T1 sequence (P22894 whole entry, the tested form may be a part): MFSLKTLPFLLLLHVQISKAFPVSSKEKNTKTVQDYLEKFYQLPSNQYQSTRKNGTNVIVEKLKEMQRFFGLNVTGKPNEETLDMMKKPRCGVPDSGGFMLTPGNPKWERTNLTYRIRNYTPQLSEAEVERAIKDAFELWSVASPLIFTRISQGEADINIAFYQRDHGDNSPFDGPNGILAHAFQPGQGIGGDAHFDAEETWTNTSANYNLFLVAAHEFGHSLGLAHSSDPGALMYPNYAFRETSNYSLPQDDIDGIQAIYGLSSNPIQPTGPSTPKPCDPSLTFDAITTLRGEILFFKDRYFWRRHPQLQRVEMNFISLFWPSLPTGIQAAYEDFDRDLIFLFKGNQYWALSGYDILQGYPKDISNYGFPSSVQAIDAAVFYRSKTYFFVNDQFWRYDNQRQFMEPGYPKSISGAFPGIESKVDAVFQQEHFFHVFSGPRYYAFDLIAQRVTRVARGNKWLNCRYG
# How it was run: (§2)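 Ki was determined only for compounds giving more than 50% inhibition in the 10 μM enzyme–substrate screen.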
# Collagenase 3 [3] = biological target: T2, Collagenase 3 (Homo sapiens, UniProt P45452); test: Inhibition of human recombinant MMP-13 catalytic domain (104 to 274 residues) expressed in Escherichia coli using fluorogenic Mca-KPLGL-Dpa-AR-NH2 as substrate by fluorescence spectrophotometric analysis; how it was run: as §2
# [4] = biological target: T3, Interstitial collagenase (Homo sapiens) (UniProt P03956); test: Inhibition of human recombinant MMP-1 catalytic domain (100 to 268 residues) expressed in Escherichia coli using fluorogenic Mca-KPLGL-Dpa-AR-NH2 as substrate at 10 uM by fluorescence spectrophotometric analysis; how it was run: as §1
# T3 sequence (whole entry): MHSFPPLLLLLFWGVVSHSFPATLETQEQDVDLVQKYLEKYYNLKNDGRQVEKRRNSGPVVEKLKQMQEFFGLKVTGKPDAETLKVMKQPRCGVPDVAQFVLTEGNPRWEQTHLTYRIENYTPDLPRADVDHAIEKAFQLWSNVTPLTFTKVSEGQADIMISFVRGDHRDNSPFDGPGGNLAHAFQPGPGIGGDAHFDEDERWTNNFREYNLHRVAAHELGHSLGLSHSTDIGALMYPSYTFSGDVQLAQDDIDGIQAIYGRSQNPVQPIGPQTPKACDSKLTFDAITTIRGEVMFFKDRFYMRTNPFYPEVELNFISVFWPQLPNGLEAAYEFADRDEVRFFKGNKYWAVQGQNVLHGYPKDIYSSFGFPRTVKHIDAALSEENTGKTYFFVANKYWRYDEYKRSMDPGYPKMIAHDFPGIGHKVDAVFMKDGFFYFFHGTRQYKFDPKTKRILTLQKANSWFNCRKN
# [5] = biological target: Matrix metalloproteinase-9 (Homo sapiens) (UniProt P14780); test: Inhibition of human recombinant MMP-9 catalytic domain (107 to 449 residues) expressed in Escherichia coli using fluorogenic MOCAc-Pro-Leu-Gly-Leu-A2pr(Dnp)-Ala-Arg-NH2 as substrate at 10 uM by fluorescence spectrophotometric analysis; how it was run: as §1
# Sequence of Matrix metalloproteinase-9 (Homo sapiens) (P14780 whole entry, the tested form may be a part): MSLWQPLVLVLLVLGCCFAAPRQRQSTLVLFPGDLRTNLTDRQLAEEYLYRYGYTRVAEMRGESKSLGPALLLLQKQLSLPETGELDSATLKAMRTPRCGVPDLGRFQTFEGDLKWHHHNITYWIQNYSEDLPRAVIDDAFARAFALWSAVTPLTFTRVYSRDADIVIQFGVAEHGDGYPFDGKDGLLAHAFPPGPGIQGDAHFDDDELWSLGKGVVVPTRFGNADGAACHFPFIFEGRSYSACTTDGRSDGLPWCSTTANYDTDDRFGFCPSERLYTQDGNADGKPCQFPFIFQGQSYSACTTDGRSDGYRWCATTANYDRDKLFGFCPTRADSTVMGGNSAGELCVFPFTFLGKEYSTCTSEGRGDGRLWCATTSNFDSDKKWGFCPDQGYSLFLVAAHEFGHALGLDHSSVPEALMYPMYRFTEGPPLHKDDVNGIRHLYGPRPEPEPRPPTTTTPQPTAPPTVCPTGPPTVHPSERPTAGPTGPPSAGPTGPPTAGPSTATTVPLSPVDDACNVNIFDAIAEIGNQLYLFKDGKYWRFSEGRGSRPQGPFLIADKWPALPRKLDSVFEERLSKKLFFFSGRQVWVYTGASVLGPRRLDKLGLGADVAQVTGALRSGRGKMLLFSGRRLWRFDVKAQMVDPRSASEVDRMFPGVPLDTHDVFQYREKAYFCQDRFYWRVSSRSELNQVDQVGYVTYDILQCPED
# [6] = biological target: Matrix metalloproteinase-14 (Homo sapiens) (UniProt P50281); test: Inhibition of human recombinant MMP-14 catalytic domain ([…]) using fluorogenic MOCAc-Pro-Leu-Gly-Leu-A2pr(Dnp)-Ala-Arg-NH2 as substrate at 10 uM by fluorescence spectrophotometric analysis relative to control; how it was run: as §1
# Collagenase 3 [7] = biological target: T2, Collagenase 3; test: Inhibition of human recombinant MMP-13 catalytic domain (104 to 274 residues) expressed in Escherichia coli using fluorogenic Mca-KPLGL-Dpa-AR-NH2 as substrate at 10 uM by fluorescence spectrophotometric analysis relative to control; how it was run: as §1
# [8] = biological target: MMP-8 (neutrophil collagenase) (Homo sapiens, UniProt P22894); test: (§3) Inhibition of human recombinant MMP-8 catalytic domain (99 to 269 residues) expressed in Escherichia coli using fluorogenic Mca-KPLGL-Dpa-AR-NH2 as substrate at 10 uM by fluorescence spectrophotometric analysis relative to control; conditions: probe Mca-KPLGL-Dpa-AR-NH2 (fluorogenic)
# Sequence of MMP-8 (neutrophil collagenase) (P22894 whole entry, the tested form may be a part): as the sequence (P22894 whole entry, the tested form may be a part) above
# [9] = biological target: T4, Matrilysin (Homo sapiens) (UniProt P09237); test: Inhibition of human recombinant active MMP-7 expressed in Escherichia coli using fluorogenic MOCAc-Pro-Leu-Gly-Leu-A2pr(Dnp)-Ala-Arg-NH2 as substrate at 10 uM by fluorescence spectrophotometric analysis; how it was run: as §1
# T4 sequence (whole entry): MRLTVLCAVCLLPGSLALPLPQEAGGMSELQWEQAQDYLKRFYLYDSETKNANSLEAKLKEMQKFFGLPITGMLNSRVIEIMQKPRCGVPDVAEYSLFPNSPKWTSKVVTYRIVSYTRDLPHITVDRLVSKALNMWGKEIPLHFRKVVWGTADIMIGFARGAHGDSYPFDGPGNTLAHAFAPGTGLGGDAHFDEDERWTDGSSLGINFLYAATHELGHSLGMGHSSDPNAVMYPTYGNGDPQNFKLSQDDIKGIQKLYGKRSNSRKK
# [10] = biological target: Matrix metalloproteinase-14 (Homo sapiens) (UniProt P50281); test: Inhibition of human recombinant MMP-14 catalytic domain (89 to 265 residues) expressed in Escherichia coli using fluorogenic MOCAc-Pro-Leu-Gly-Leu-A2pr(Dnp)-Ala-Arg-NH2 as substrate at 10 uM by fluorescence spectrophotometric analysis; how it was run: as §1
# [11] = biological target: Stromelysin-1 (Homo sapiens) (UniProt P08254); test: Inhibition of human recombinant MMP-3 catalytic domain expressed in Escherichia coli using fluorogenic MOCAc-Arg-Pro-Lys-Pro-Val-Glu-Nva-Trp-Arg-Lys(Dnp)-NH2 as substrate at 10 uM by fluorescence spectrophotometric analysis; how it was run: as §1
# Sequence of Stromelysin-1 (Homo sapiens) (P08254 100-477 limits assumed): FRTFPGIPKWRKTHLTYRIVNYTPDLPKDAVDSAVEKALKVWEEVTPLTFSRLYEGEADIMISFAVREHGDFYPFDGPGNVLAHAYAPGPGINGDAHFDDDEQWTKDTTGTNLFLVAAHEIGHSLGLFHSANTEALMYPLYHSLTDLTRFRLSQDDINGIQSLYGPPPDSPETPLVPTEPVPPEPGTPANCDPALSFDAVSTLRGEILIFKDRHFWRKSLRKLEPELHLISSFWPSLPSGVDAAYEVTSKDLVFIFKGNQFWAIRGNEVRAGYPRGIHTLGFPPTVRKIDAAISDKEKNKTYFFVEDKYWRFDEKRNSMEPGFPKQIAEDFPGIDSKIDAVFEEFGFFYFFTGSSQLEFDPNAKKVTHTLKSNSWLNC
# Neutrophil collagenase [12] = biological target: T1, Neutrophil collagenase; test: as §3; conditions: 10 µM
# [13] = biological target: Matrix metalloproteinase-14 (Homo sapiens) (UniProt P50281); test: Inhibition of human recombinant MMP-14 catalytic domain ([…]) using fluorogenic MOCAc-Pro-Leu-Gly-Leu-A2pr(Dnp)-Ala-Arg-NH2 as substrate at 50 uM by fluorescence spectrophotometric analysis relative to control
# [14] = Plasma concentration in CD-1 mouse at 1 mg/kg, iv administered as single dose after 24 hrs by UPLC analysis; format: ADME, organism-based
# How it was run: (§4)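 Mouse pharmacokinetics after a single 1 mg/kg intravenous dose. Three mice were sampled per time point and plasma concentration–time curves were built. Plasma levels were read at 2 min and at 24 h. AUC0-∞, clearance (also expressed as a percentage of hepatic blood flow), volume of distribution and elimination half-life were derived from the curves.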
# [15] = Volume of distribution in CD-1 mouse at 1 mg/kg, iv administered as single dose by UPLC analysis; format: ADME, organism-based; conditions: in vivo; how it was run: as §4
# [16] = Clearance in CD-1 mouse at 1 mg/kg, iv administered as single dose by UPLC analysis; format: ADME, organism-based; conditions: in vivo; how it was run: as §4
# [17] = Plasma concentration in CD-1 mouse at 10 mg/kg, po after 48 hrs by UPLC analysis; conditions: in vivo
# [18] = Cmax in CD-1 mouse at 10 mg/kg, po after 6 hrs by UPLC analysis; format: ADME, organism-based; set-up: dose 10 mg/kg, route oral; conditions: in vivo
# How it was run: (§5)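 Mouse pharmacokinetics after a single 10 mg/kg oral dose. Three mice were sampled per time point, out to 48 h, and plasma concentration–time curves were built. Cmax and its time, elimination half-life and AUC0-∞ were derived. Absolute oral bioavailability came from the oral AUC relative to the intravenous (1 mg/kg) AUC, after dose adjustment.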
# [19] = AUC (0 to infinity) in CD-1 mouse at 1 mg/kg, iv administered as single dose by UPLC analysis; format: ADME, organism-based; set-up: dose 1 mg/kg, time infinity, route intravenous; conditions: in vivo; how it was run: as §4
# [20] = Oral bioavailability in CD-1 mouse at 10 mg/kg by UPLC analysis; format: ADME, organism-based; conditions: in vivo; how it was run: as §5
# Mus musculus [21] = test: Time at which plasma concentration stays above human recombinant MMP-13 Ki level in CD-1 mouse at 1 mg/kg, iv administered as single dose by UPLC analysis
# Mus musculus [22] = test: Clearance in CD-1 mouse at 1 mg/kg, iv administered as single dose by UPLC analysis relative to hepatic blood flow; format: ADME, organism-based; conditions: in vivo; how it was run: as §4
# [23] = Elimination half life in CD-1 mouse at 10 mg/kg, po by UPLC analysis; format: ADME, organism-based; conditions: in vivo, read-out: beta t1/2 (converted); how it was run: as §5
# [24] = Elimination half life in CD-1 mouse at 1 mg/kg, iv administered as single dose by UPLC analysis; format: ADME, organism-based; conditions: in vivo, read-out: beta t1/2 (converted); how it was run: as §4
# [25] = Plasma concentration in CD-1 mouse at 1 mg/kg, iv administered as single dose after 2 mins by UPLC analysis; format: ADME, organism-based; how it was run: as §4
# [26] = AUC (0 to infinity) in CD-1 mouse at 10 mg/kg, po by UPLC analysis; format: ADME, organism-based; set-up: dose 10 mg/kg, time infinity, route oral; conditions: in vivo
# Sequence of 72 kDa type IV collagenase (Homo sapiens) (P08253 110-660 limits assumed): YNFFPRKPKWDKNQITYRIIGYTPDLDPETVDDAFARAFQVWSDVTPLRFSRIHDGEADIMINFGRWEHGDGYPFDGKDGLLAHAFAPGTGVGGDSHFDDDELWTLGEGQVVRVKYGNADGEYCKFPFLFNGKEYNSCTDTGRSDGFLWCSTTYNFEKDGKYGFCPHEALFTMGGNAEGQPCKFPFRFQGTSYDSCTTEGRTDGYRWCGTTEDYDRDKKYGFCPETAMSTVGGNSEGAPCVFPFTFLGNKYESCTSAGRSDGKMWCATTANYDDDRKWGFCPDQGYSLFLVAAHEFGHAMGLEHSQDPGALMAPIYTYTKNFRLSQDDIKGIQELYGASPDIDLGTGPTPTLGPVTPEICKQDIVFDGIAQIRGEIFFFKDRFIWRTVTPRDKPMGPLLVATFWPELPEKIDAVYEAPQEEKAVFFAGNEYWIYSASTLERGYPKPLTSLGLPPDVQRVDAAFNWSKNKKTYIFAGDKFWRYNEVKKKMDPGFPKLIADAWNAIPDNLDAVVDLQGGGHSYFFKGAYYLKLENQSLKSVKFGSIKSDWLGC
SMILES,inhibition [1],Ki (Neutrophil collagenase [2]),Ki (Collagenase 3 [3]),inhibition [4],inhibition [5],inhibition [6],inhibition (Collagenase 3 [7]),inhibition at 10 µM [8],inhibition [9],inhibition [10],inhibition [11],inhibition (INH) (Neutrophil collagenase [12]),further results
O=C1COc2ccc(CNC(=O)c3nc4sc5c(c4c(=O)[nH]3)CCCCCC5)cc2N1,inactive,0.00071 µM,0.00059 µM,inactive,inactive,14%,> 50%,> 50%,inactive,inactive,inactive,–,–
O=C1COc2ccc(CNC(=O)c3cc(-c4ccccc4)n[nH]3)cc2N1,–,–,–,–,–,–,Active,–,–,–,–,Not Active,–
O=C1COc2ccc(CNC(=O)c3cc(-c4cccc5ccccc45)n[nH]3)cc2N1,–,–,–,–,–,–,Active,–,–,–,–,Not Active,–
O=C1COc2ccc(CNC(=O)c3cc(-c4ccsc4)n[nH]3)cc2N1,–,–,–,–,–,–,Active,–,–,–,–,Not Active,–

# Now from value to molecule, other results behind:
inhibition [1],Ki (Neutrophil collagenase [2]),Ki (Collagenase 3 [3]),inhibition [4],inhibition [5],inhibition [6],inhibition (Collagenase 3 [7]),inhibition at 10 µM [8],inhibition [9],inhibition [10],inhibition [11],inhibition (INH) (Neutrophil collagenase [12]),SMILES,further results
inactive,0.019 µM,0.00047 µM,inactive,inactive,14%,> 50%,> 50%,inactive,inactive,inactive,–,O=C1COc2ccc(CNC(=O)c3nc4scc(C5CCCCC5)c4c(=O)[nH]3)cc2N1,–
inactive,0.0033 µM,0.0245 µM,inactive,inactive,–,> 50%,> 50%,inactive,inactive,inactive,–,O=C1COc2ccc(CNC(=O)c3nc4sc(C5CCCCC5)cc4c(=O)[nH]3)cc2N1,inhibition [13]: 57%
inactive,8.5 µM,0.036 µM,inactive,inactive,1%,> 50%,> 50%,inactive,inactive,inactive,–,O=C1COc2ccc(CNC(=O)c3nc4scc(-c5ccc(C(F)(F)F)cc5)c4c(=O)[nH]3)cc2N1,concentration at 24 h [14]: 62 nM; Vd [15]: 1 L/kg; clearance [16]: 2.2 mL/min/kg; Plasma concentration at 48 h [17]: 42 nM; Cmax [18]: 400 nM; AUC(0-inf) [19]: 14.8 µM·h; bioavailability [20]: 4.7%; Time (Mus musculus [21]): 24 h; CL (Mus musculus [22]): 3%; half-life [23]: 17.5 h; half-life [24]: 5.3 h; concentration at 2 min [25]: 4400 nM; AUC(0-inf) [26]: 6.92 µM·h
inactive,6.5 µM,0.19 µM,inactive,inactive,4%,> 50%,> 50%,inactive,inactive,inactive,–,O=C1COc2ccc(CNC(=O)c3nc4scc(CCc5ccccc5)c4c(=O)[nH]3)cc2N1,–
